Source: PubChem (several laboratories)
HEK293 NFkB inh = lowers PMA/ionomycin-induced NF-kB signal in HEK293 cells. HEK-293 NF-kB luciferase reporter, luminescence. AID 465. inhibition, % at 3 µM. hit rate 0.21% among 62,000;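 active means inhibition above the mean of all tested compounds plus 3 SD, cut at about 40% in these data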;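 further: 0% = stimulated DMSO wells and 100% = 10 µM reference inhibitor 5653914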
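System – HEK-293 cells with stable firefly luciferase reporter driven by four HIV NF-kB elements · Doses – one dose, 3 µM · Schedule – 1 h compound pre-incubation, 16 h PMA/ionomycin at 37 °C · Technique – luminescence from luciferase substrate reagent · Measure – percent inhibition normalized per plate to DMSO and reference-inhibitor controls · Replicates – tested once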
BAP1 inh = blocks human BAP1 ubiquitin-AMC hydrolysis; Q92560; recombinant BAP1, Ub-AMC hydrolysis fluorescence kinetic; hits give low values; calls only at 20 µM; hit rate 0.48% among 72,000; AID 436;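 active means activity remaining at or below 50% of control, provided the compound also passes the data quality filters; inactive means the rest, including low values that fail the filters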;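 further: 100% = DMSO wells rate and 0% = substrate alone blank rate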
Target sequence (Q92560 whole entry, looked up): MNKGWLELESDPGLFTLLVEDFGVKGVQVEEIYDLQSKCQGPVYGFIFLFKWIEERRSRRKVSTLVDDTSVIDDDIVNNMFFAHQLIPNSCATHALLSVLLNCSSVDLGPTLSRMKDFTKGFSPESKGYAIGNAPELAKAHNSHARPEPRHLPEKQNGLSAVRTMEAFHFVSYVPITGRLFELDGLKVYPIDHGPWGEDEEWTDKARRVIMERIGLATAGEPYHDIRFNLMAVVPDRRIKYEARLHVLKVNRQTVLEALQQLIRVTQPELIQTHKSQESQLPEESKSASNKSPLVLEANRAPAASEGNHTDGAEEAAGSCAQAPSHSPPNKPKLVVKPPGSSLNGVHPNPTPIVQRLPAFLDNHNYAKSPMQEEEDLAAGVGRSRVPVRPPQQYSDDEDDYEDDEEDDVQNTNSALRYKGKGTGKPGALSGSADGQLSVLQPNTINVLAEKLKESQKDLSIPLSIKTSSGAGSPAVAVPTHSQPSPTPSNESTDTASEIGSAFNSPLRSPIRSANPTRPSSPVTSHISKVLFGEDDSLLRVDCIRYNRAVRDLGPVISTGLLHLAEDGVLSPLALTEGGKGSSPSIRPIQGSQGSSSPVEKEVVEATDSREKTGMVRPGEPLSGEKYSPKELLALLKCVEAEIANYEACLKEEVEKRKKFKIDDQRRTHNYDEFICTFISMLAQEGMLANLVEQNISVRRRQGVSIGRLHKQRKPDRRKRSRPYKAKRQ
M1 antag = antagonists of rat M1 muscarinic receptor. CHO-M1 cells, Fluo-4 calcium, ACh EC80 antagonist mode; hits give low values. P08482. hit rate 3.4% among 64,000. B-score at 10 µM;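 active means calcium fluorescence response, raw or row-and-column corrected B-score, differing from the plate sample mean either way at a set confidence level, mostly lower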
M1 ag = activates the M1 muscarinic receptor. CHO-M1 cells, Fluo-4 calcium fluorescence, agonist mode; hits give high values. B-score at 10 µM. hit rate 3% among 64,000. AID 626;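 active means fluorescence rise, raw or as B-score row- and column-corrected plate score, outside the 99.7% band of its plate's samples, either direction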
D1 mod = allosteric modulators of human D1 dopamine receptor; P21728; HEK293 D1, CRE-luciferase, dopamine EC30 potentiation; actives deviate in either direction; B-score at 10 µM; hit rate 5.9% among 58,000; AID 641;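 active means luminescence count or its row- and column-corrected plate score outside the 99.7% band of the plate's sample wells, on either side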
hDAT+cocaine = changed human dopamine transporter uptake under cocaine IC80. Q01959. hit rate 1.3% among 110,000. LLC-PK1 hDAT cells, [14C]-dopamine uptake with cocaine IC80; actives deviate in either direction. B-score at 10 µM;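 active means Z score or B-score, a plate-position-corrected score, falls beyond the plate's 99.7% confidence bounds, in either direction; inactive means both scores lie inside the 99.7% bounds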;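 further: scored against the spread of the other compound wells on the same plate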
M1 antag confirm = M1 muscarinic receptor (rat) antagonism, confirmed; calcium response (max-min fluorescence) at 10 µM; hit rate 43% among 1,700; shares compounds with M1 antag; AID 677; CHO-M1 cells, Fluo-4 calcium, ACh EC80 antagonism; hits give low values;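 active means calcium response below the same-plate mean of wells given acetylcholine alone at its 80%-effect dose, minus 3 SD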;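 further: raw fluorescence intensity difference in arbitrary instrument units and not normalized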
mGluR4 antag = mGluR4 (human) activity, M1 antagonist secondary assay | hit rate 0.9% among 1,700 | CHO-mGluR4 calcium flux, Fluo-4 fluorescence, glutamate EC80; hits give low values | shares compounds with M1 antag | AID 678 | fluorescence response (max-min) at 10 µM;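 active means fluorescence response below the plate's average for near-maximal glutamate wells, less 3 SD of those wells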;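 further: raw unnormalized fluorescence span taken in the window right after glutamate addition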
* marks the source's active call; other numbers are inactive results; i = inactive; . = not tested or not shown. Compounds with a hit are over-represented: about 7.2% of the library has one in this group of screens.

SMILES	HEK293 NFkB inh	BAP1 inh	M1 antag	M1 ag	D1 mod	hDAT+cocaine	M1 antag confirm	mGluR4 antag
CCOCCCn1c(=N)c(C(N)=S)cc2c(=O)n3cccc(C)c3nc21	10.4	i	-4.09*	-0.743	-0.181	1.69	516	248
O=C(Nc1sccc1C(=O)N1CCOCC1)c1cccnc1	15.0	i	-5.07*	-0.138	-0.419	0.911	623	245
COc1ccc(-c2nc3n(c(=O)c2C#N)CCCS3)cc1	9.7	.	0.212	-0.123	0.499	-0.676	.	.
CC(C)NC(=O)c1nn2c(C(F)(F)F)cc(-c3ccc(Br)cc3)nc2c1Br	.	i	.	.	.	.	.	.
Cc1cc(NCCCN2CCOCC2)n2ncc(-c3ccc(Cl)cc3)c2n1	-2.5	i	0.225	-0.678	-1.37	-0.257	.	.
O=C(Cc1cccs1)N1CCN(c2ccc(F)cc2)CC1	.	.	.	.	.	-0.708	.	.
COC(=O)c1ccc(-c2csc(NC(=O)c3cc(=O)c4ccccc4o3)n2)cc1	.	i	.	.	.	.	.	.
COc1ccccc1Nc1nc(N)nc(CN2CCC(Cc3ccccc3)CC2)n1	5.0	i	-2.4*	-0.302	-1.87	1.32	452*	228
CCOC(=O)c1ccc(N2C(=O)c3n[nH]c(C)c3C2c2ccc(OC)cc2)cc1 (centres undefined)	22.6	i	1.01	-0.0521	0.35	1.3	.	.
CCN1C(=O)c2ccccc2S(=O)c2ccc(C(=O)N3CCN(C(=O)c4ccco4)CC3)cc21 (centres undefined)	2.6	i	-1.34*	-0.0255	.	0.615	485	220
O=C(c1cccc(F)c1)N1CCN=C1SCc1cccnc1	5.5	i	-0.208	0.181	0.00976	0.88	.	.
CCOC(=O)C1CCCN(c2c(NCCCN(CC)c3cccc(C)c3)c(=O)c2=O)C1 (centres undefined)	-4.1	i	-5.23*	-0.0269	.	0.334	566	225
Cc1nc2sc3c(c2c2nnc(SCC(=O)NCc4ccco4)n12)CCCC3	14.8	i	-2.74*	-1.04	1.55	0.447	618	215
CCOC(=O)c1cccc(NC(=O)C(C(C)C)N2C(=O)c3ccccc3C2=O)c1 (centres undefined)	.	i	.	.	.	.	.	.
Cc1cc(C)c2c(CN3CCN(C/C=C/c4ccccc4)CC3)cc(=O)oc2c1	10.0	i	-3.6*	-0.859	-0.379	0.0449	259*	223
Cc1oc(-c2ccc(Cl)cc2)[n+]([O-])c1C	19.3	i	-1.63*	-0.882	-0.69	0.187	527	233
Cc1cccn2c(=O)c3cc(C(N)=S)c(=N)n(CCCOC(C)C)c3nc12	.	i	-3.32*	1.98	.	0.587	560	211
O=C1CC(N2CCN(c3ccc(S(=O)(=O)N4CCOCC4)cc3)CC2)C(=O)N1Cc1ccccc1 (centres undefined)	16.5	i	-3.41*	0.262	0.818	1.08	607*	186
Cc1ccccc1NC(=O)CC(O)(C(F)(F)F)C(F)(F)F	.	.	.	.	.	-1.33	.	.
CCOC(=O)c1ccc(Nc2nnc3nc(C)cc(C)n23)cc1	11.3	i	-1.24*	-0.706	0.252	0.907	466	214
Cn1c(=O)oc2cc(S(=O)(=O)NCc3ccco3)ccc21	7.9	i	-3.37*	0.0178	0.78	-1.53	690	237
COc1ccc2nc(NC(=O)c3cnccn3)sc2c1	-36.6	i	-2.66*	-1.93	-4.87*	0.0364	616	171
Cn1c(SCC(=O)Nc2nccs2)nnc1-c1ccncc1	3.7	i	-6.07*	-0.6	-0.125	-0.757	662	155
O=C(Nc1nc(-c2ccc([N+](=O)[O-])cc2)cs1)c1ccccc1F	.	i	.	.	.	.	.	.
COC(=O)C1=CNC=C(C(=O)OC)C1c1ccc(C(=O)OC)cc1	13.5	.	-3.21*	-0.019	0.615	-0.474	398*	220
SMILES	HEK293 NFkB inh	BAP1 inh	M1 antag	M1 ag	D1 mod	hDAT+cocaine	M1 antag confirm	mGluR4 antag
CCSc1nnc(NC(=O)c2cnccn2)s1	11.2	i	0.164	-0.253	-0.224	0.347	.	.
O=C1C(Cl)=C(N2CCCCCC2)C(=O)N1c1ccccc1	6.3	i	-3.06*	0.126	-1.22	-0.22	219*	148
CCOC(=O)N1CCN(C(=O)C2CCCN(Cc3nc(-c4ccc(Cl)cc4)oc3C)C2)CC1 (centres undefined)	31.6	i	-3.78*	0.482	-2.6	.	343*	233
Cc1ccc(Nc2nc(N)nc(CN3CCN(Cc4ccc5c(c4)OCO5)CC3)n2)cc1	3.9	i	-3.53*	0.85	-1.72	0.184	524	211
COc1ccccc1CNC(=O)CN(c1cccc([N+](=O)[O-])c1)S(=O)(=O)c1ccccc1	.	i	.	.	.	.	.	.
COc1ccc(Cl)cc1C(=O)NCC(c1ccco1)N1CCCC1 (centres undefined)	23.3	.	-4.64*	-0.15	-0.553	-0.585	390*	236
CC(N=c1ccccn1C(=O)Nc1ccc(F)cc1)c1ccco1 (centres undefined)	7.0	i	-0.741	0.539	-0.589	-0.421	.	.
O=C(Nc1nc2c(s1)CCc1ccccc1-2)c1cc(Cl)ccc1[N+](=O)[O-]	.	i	.	.	.	.	.	.
COc1ccc(OC)c(NC(=O)c2ccc(Br)o2)c1	.	i	.	.	.	.	.	.
O=C(NCC(c1ccco1)N1CCCC1)c1ccccc1F (centres undefined)	.	.	.	.	.	-0.811	.	.
COc1cc(Br)cc(CN2CCN(C/C=C/c3ccccc3)CC2)c1O	-1.3	i	-16*	-0.814	-1	-1.01	47.7*	222
O=C(COc1c(F)c(F)cc(F)c1F)NC(=O)NC1CCCC1	16.0	i	-12.2*	0.0393	0.783	0.0113	223*	233
O=C1C(Cl)=C(N2CCOCC2)C(=O)N1CCc1ccccc1	-12.0	i	-0.347	-0.667	-0.724	0.98	.	.
Cc1ccc2c(CC(=O)OCn3nnc4ccccc4c3=O)coc2c1	19.2	i	-4.92*	-0.577	0.0812	-0.838	323*	232
Cc1ccc(-c2noc(CCC(=O)Nc3ccc4c(c3)OCO4)n2)cc1	10.5	i	0.853	-0.8	0.00499	-1.36	.	.
O=C(Oc1ccc(-c2nnco2)cc1)N(c1ccccc1)c1ccccc1	8.4	i	-1.57*	0.0491	1.33	0.918	502*	269
CC(C)c1ccc(NC(=O)N(CCc2nc3ccccc3[nH]2)C2CCCC2)cc1	.	.	.	.	.	0.659	.	.
O=C1c2ccccc2-c2c1c(-c1ccccc1[N+](=O)[O-])nc1ccc3ccccc3c21	.	i	.	.	.	.	.	.
Oc1c(-c2ccc(F)cc2)c2nc3ccccc3nc2c2ccccc12	.	i	.	.	.	.	.	.
CCOC(=O)C1CCN(c2c(NCCCN(CC)c3ccccc3)c(=O)c2=O)CC1	22.7	i	-1	0.0249	0.0235	0.0226	.	.
Cc1ccsc1C(=O)N1CC(=O)Nc2ccccc21	18.3	i	-0.177	-0.352	-0.149	0.129	.	.
